Assay results taken from ChEMBL document CHEMBL5120742, “Multi-target weapons: diaryl-pyrazoline thiazolidinediones simultaneously targeting VEGFR-2 and HDAC cancer hallmarks” (RSC Med Chem, 2021).

Columns and labels:
[1] = target: T1, Histone deacetylase 8 (Homo sapiens) (UniProt Q9BY41); assay: Inhibition of recombinant human N-terminal His6-SUMO-tagged C-terminal SII-tagged HDAC8 expressed in Escherichia coli (BL21) DE3 pLysS cells assessed as residual activity at 50 uM using BocLys(trifluoroacetyl)-AMC as substrate incubated for 30 mins by fluorescence assay relative to control
T1 sequence (whole entry): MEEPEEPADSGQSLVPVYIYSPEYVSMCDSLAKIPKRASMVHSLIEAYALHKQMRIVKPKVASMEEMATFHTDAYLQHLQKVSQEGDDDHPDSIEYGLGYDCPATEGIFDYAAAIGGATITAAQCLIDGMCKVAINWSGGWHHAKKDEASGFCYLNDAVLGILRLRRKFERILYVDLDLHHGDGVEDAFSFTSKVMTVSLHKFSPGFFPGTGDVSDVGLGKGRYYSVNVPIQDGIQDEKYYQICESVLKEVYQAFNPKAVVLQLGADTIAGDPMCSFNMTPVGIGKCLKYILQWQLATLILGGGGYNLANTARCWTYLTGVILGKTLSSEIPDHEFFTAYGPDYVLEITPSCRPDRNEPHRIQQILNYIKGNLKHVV
Method in brief: (§1)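 Catalytic-domain HDAC4 (His6-SUMO/SII-tagged) and full-length codon-optimized human HDAC8 were expressed in E. coli BL21 DE3 pLysS from pET14b. Both were assayed in a two-step fluorogenic format with Boc-Lys(trifluoroacetyl)-AMC, followed by trypsin development. Compounds were screened first at 50 µM for residual activity.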

Histone deacetylase 4 = Histone deacetylase 4 (Homo sapiens, UniProt P56524); assay: Inhibition of recombinant human N-terminal His6-SUMO-tagged C-terminal SII-tagged HDAC4 expressed in Escherichia coli (BL21) DE3 pLysS cells using BocLys(trifluoroacetyl)-AMC as substrate incubated for 30 mins by fluorescence assay; method in brief: as §1
[2] = target: T2, Protein deacetylase HDAC6 (Homo sapiens, UniProt Q9UBN7); assay: Inhibition of recombinant human HDAC6 using Boc-Lys(acetyl)-AMC as substrate incubated for 30 mins by fluorescence assay
T2 sequence (Q9UBN7 whole entry): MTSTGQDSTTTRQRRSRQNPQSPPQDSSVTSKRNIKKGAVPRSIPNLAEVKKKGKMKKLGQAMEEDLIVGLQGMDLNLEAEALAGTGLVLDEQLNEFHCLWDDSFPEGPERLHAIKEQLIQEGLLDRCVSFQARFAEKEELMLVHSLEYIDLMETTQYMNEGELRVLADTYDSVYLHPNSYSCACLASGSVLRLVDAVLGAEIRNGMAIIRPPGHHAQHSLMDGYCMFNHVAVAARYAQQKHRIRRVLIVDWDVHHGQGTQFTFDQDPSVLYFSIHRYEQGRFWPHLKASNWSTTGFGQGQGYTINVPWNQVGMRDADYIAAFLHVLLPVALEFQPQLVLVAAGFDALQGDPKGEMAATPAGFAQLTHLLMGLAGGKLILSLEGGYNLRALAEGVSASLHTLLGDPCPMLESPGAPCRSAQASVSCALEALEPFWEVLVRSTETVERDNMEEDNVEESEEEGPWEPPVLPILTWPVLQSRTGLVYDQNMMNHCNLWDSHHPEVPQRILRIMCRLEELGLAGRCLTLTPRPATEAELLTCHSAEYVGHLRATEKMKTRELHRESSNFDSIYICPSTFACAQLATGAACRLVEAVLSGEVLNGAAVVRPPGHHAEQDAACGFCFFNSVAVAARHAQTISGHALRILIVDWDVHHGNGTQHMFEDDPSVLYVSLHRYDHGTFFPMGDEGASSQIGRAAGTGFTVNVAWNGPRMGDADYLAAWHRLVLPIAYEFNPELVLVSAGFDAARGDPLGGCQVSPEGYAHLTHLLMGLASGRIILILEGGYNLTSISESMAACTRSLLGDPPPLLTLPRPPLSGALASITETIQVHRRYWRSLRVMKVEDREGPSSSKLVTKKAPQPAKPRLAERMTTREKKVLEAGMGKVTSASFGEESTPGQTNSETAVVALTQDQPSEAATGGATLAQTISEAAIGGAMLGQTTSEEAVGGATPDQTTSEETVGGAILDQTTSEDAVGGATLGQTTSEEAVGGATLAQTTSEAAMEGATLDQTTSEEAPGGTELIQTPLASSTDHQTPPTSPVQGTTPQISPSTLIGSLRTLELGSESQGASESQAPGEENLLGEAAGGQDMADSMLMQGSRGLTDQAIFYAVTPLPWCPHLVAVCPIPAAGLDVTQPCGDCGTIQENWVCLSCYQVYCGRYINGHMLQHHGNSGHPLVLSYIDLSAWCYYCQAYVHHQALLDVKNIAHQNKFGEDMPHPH
Method in brief: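 Two-step fluorogenic assay with recombinant HDAC1, 2, 3 or 6. Deacetylation of Boc-Lys(acetyl)-AMC is followed by trypsin conversion of the deacetylated product to a fluorescent signal.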

[3] = Cytotoxicity against HUVEC cells assessed as reduction in cell viability after 96 hrs by MTT assay; settings: human

Sequence of Histone deacetylase 4 (P56524 whole entry): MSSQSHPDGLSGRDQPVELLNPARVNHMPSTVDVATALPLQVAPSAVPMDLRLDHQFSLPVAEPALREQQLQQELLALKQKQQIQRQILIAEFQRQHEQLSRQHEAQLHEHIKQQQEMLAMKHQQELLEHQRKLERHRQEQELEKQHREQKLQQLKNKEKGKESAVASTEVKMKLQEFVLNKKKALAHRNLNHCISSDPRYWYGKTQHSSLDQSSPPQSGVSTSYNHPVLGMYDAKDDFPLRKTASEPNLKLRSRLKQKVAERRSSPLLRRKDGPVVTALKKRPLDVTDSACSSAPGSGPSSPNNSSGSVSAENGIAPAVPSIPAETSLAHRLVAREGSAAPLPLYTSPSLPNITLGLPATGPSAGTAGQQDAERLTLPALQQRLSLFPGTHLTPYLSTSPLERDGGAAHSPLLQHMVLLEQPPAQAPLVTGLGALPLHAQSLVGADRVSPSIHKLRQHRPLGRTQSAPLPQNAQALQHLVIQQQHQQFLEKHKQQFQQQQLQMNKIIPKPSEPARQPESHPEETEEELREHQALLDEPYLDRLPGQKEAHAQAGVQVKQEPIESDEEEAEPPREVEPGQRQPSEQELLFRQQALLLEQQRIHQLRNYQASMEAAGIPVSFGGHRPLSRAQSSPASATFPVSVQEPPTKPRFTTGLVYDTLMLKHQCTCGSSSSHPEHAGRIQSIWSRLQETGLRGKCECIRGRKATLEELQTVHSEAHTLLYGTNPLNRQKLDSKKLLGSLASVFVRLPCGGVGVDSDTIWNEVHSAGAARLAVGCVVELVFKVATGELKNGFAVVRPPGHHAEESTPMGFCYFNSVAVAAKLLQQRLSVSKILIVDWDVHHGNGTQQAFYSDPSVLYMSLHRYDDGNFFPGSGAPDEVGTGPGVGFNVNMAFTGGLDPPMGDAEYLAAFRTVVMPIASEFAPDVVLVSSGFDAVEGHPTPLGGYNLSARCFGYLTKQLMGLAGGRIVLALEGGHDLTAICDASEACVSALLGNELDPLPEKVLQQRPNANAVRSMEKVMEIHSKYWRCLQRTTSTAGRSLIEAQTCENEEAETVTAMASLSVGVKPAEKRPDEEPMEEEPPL

| SMILES | Activity [1] [%] | IC50 (Histone deacetylase 4) [nM] | IC50 [2] [µM] | IC50 at 96 h [3] [nM] |
| --- | --- | --- | --- | --- |
| O=C1NC(=O)/C(=C\c2ccc(OCC(=O)N3N=C(c4ccc(F)cc4)CC3c3ccc(Cl)c(Cl)c3)cc2)S1 (configuration not stated) | 22 | 800 | 13 | 2000 |
| O=C1NC(=O)/C(=C\c2ccc(OCC(=O)N3N=C(c4ccc(F)cc4)CC3c3ccco3)cc2)S1 (configuration not stated) | 45 | 880 | 7.6 | 700 |
| O=C1NC(=O)/C(=C\c2ccc(OCC(=O)N3N=C(c4ccccc4)CC3c3ccc(Cl)c(Cl)c3)cc2)S1 (configuration not stated) | 9.4 | 700 | 39 | > 10000 |
